From paper PMC4725056 (Nature chemistry, 2015)

Tests used:
Format in all cases: cell-based, human
lung cancer H1299 cells = experiment: Cell proliferation; settings: DC_AC50 (10 μM)
[1] = system: p-AMPK and p-ACC1 in H1299 cells; experiment: AMPK and ACC1 phosphorylation; settings: together with DC_AC50 (10 μM), 12 hours
H1299 cells [2] = experiment: Measurement of ROS production; settings: pretreated with 1 mM or 3 mM NAC for one hour, followed by 5 μM DC_AC50 for 12 hours
H1299 cells [3] = experiment: Total cellular copper content by inductively coupled plasma mass spectrometry; settings: copper chelator control
Outline: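 Total cellular copper in H1299 cells measured by inductively coupled plasma mass spectrometry after test-compound treatment; tetrathiomolybdate served as the copper-chelator control.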

H1299 cells [4] = experiment: Lipid biosynthesis; settings: 10 μM compound C together with DC_AC50

| SMILES | rescue of cell-proliferation inhibition by DC_AC50 (lung cancer H1299 cells) | rescue of DC_AC50-induced AMPK and ACC1 phosphorylation [1] | rescue of DC_AC50-induced ROS increase (H1299 cells [2]) | decrease of the total cellular copper content (H1299 cells [3]) [%] | rescue of lipid biosynthesis reduced by DC_AC50 (H1299 cells [4]) |
| --- | --- | --- | --- | --- | --- |
| CC(=O)N[C@@H](CS)C(=O)O [NAC, N-acetyl-L-cysteine] | partially rescued | failed to rescue | rescued almost completely |  |  |
| [SH-].[SH-].[S]=[Mo]=[S] [TM, tetrathiomolybdate] |  |  |  | ~40 |  |
| c1cc(-c2cnn3cc(-c4ccc(OCCN5CCCCC5)cc4)cnc23)ccn1 [compound C] | partially rescued | almost completely reversed |  |  | recovered |
